# Source: PubChem
# Hits are enriched below; roughly 1.9% of the tested compounds scored in any of these assays.
# M4 ag – CHRM4 agonism in calcium assay. CHO-K1 hM4/Gqi5, Fluo-8 calcium fluorescence; vehicle 0%, full acetylcholine response 100%. activation, % at 3 µM. 360,000 compounds, 0.14% hits. AID 624127;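 active means activation above the run mean over all test wells plus 3 SD, cut at about 32% in these data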;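 further: peak over basal fluorescence ratio per well then scaled between controls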
# Target sequence (P08173 whole entry, looked up): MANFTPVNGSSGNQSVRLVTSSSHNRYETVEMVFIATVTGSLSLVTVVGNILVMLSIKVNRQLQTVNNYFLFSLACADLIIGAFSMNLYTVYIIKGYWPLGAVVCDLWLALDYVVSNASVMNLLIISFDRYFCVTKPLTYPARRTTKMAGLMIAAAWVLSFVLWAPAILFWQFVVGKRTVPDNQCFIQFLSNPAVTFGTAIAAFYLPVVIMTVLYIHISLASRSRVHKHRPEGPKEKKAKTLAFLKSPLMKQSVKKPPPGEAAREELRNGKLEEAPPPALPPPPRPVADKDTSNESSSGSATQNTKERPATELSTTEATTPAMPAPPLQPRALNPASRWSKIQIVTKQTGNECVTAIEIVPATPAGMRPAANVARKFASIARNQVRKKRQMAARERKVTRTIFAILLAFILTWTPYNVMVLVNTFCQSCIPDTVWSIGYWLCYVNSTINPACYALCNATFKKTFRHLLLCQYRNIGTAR
# M5 ag – agonists of human muscarinic M5 receptor (CHRM5) | AID 624037 | CHO-K1 hM5 cells, Fluo-8 calcium fluorescence; 0% DMSO wells, 100% maximal acetylcholine response | activation, % at 3 µM | 360,000 compounds, 0.19% hits;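 active means activation above the run's mean over test compounds plus 3 SD, cut at about 23% in these data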;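 further: signal is peak over basal fluorescence ratio across the kinetic read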
# M4 antag – CHRM4 antagonism in calcium assay; P08173; CHO-hM4 cells, ACh EC80, Fluo-8 calcium fluorescence; inhibition, % at 3 µM; 360,000 compounds, 0.73% hits;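 active means inhibition above its plate's cutoff, the mean inhibition of sample wells plus 3 SD, cut at about 27% in these data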
# CHRM4 PAM – positive allosteric modulators of human muscarinic M4 receptor | P08173 | CHO-K1 hM4/Gqi5, Fluo-8 calcium fluorescence, ACh EC20; 0% = ACh EC20, 100% = maximal ACh | activation, % at 3 µM | 360,000 compounds, 0.4% hits | AID 624126;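 active means activation above its plate's cutoff, the mean activation of sample wells plus 3 SD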
# CHRM5 antagonist – antagonists of human muscarinic M5 receptor (CHRM5). P08912. CHO-hM5 cells, Fluo-8 calcium fluorescence, ACh EC80. inhibition, % at 3 µM. 360,000 compounds, 0.59% hits. AID 624040;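 active means inhibition above a per-plate cutoff, the mean of that plate's test compounds plus 3 SD, cut at about 27% in these data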
# M5 PAM – CHRM5 positive allosteric modulation | P08912 | CHO-K1 hM5, Fluo-8 calcium, ACh EC20 PAM; 0% = ACh EC20, 100% = ACh EC100 | activation, % at 3 µM | 360,000 compounds, 0.3% hits | AID 624038;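 active means activation above the run cutoff, the mean activation of all test compounds plus 3 SD, cut at about 18% in these data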
#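 System: CHO-K1 cell line with stable human muscarinic M5 receptor expression | Also added: EC20 acetylcholine as agonist stimulus | Compound: One concentration, 3 µM final (nominal) | Timing: Fluo-8 loading 80 min at 37 °C plus 30 min room temperature | Measured by: Fluo-8 calcium dye fluorescence, kinetic read | Read-out basis: % activation, ACh-normalized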
# A number is an active result; – = inactive; ! = not confirmed by another sample.
SMILES,M4 ag,M5 ag,M4 antag,CHRM4 PAM,CHRM5 antagonist,M5 PAM
c1ccc(Nc2nc(N3CCOCC3)nc(N3CCOCC3)n2)cc1,–,–,–,31.3,–,–
CCN(CC)c1ccc(Nc2nc(N3CCOCC3)c3ccccc3n2)cc1,–,–,–,–,30.0,–
CCOC(=O)C1=CCN(S(=O)(=O)c2ccc(C)cc2)[C@H]1c1ccccc1Cl,–,–,–,–,–,–
O=C(COC(=O)C1=COCCO1)Nc1ccccc1,–,–,–,–,–,–
Cc1cccc(N/C(N)=N/c2nc(C)cc(C)n2)c1,37.2,–,–,–,–,–
Cc1cccc(N2C(=O)c3ccccc3C2=O)n1,–,–,–,–,–,–
FC(F)(F)c1cc(Cc2nc3ccccc3n2C(CCc2ccccc2)c2nc3ccccc3[nH]2)cc(C(F)(F)F)c1 (stereo not drawn),–,–,–,–,–,–
Cc1nnsc1C(=O)NC1CCCc2c1cnn2-c1ccc(C(C)(C)C)cc1 (stereo not drawn),–,–,–,–,27.5,–
CCOC(=O)Cn1cnc(-c2ccc([N+](=O)[O-])cc2)c1,–,–,–,27,–,–
CC(=O)Nc1ccc(C(=O)NC2CCSc3ccccc32)cc1 (stereo not drawn),–,–,–,–,–,–
CC1(C)Cc2c(ccc3ccccc23)C2=C(C(=O)N3CCCC3)C(=O)C(=O)N21,–,–,–,18,–,–
O=C(NCC1CC1)c1cc2c(c(-c3cccc(-c4ccccc4F)c3)n1)[C@@H](CCO)N(C(=O)CC1CC1)C2,–,–,–,–,–,–
CCOC(=O)c1ccc(N=c2sc(C(=O)OC)cc(=O)n2CCCN2CCOCC2)cc1,–,–,52!,–,–,–
COc1ccc(-c2csc(NC(=O)c3ccccc3S(C)(=O)=O)n2)cc1,–,–,–,–,–,–
CCN(CC)c1ccc(/C=N/NC(=O)c2ccc3c(c2)OCCO3)cc1,–,–,–,–,27.9,–
CC(C)N1C(=O)c2ccccc2NC(=O)C1C(=O)NCc1ccccc1 (stereo not drawn),–,–,–,–,–,–
Cc1cc(/C=C2/SC(=S)N(c3cccc(C(F)(F)F)c3)C2=O)c(C)n1-c1cccnc1,–,–,39.2,–,–,–
Cc1ccc(NS(=O)(=O)c2ccc(C(=O)N3CCC3)cc2)cc1,–,–,–,–,–,–
O=C(c1ccccc1)c1ccc(C(=O)N2CCCC(C(F)(F)F)C2)cc1 (stereo not drawn),–,–,–,–,–,–
CCN(c1ccccc1)S(=O)(=O)c1ccc(Cl)c(C(=O)OCC(=O)c2[nH]c(C)c(C(C)=O)c2C)c1,–,–,28.4,–,–,–
CC[C@]12c3[nH]c4ccc(OC)cc4c3CCN1C(=O)C(CC(=O)NCCCN(C)C)C[C@@H]2C(=O)N1CCN(C(=O)c2ccco2)CC1 (stereo partly drawn),–,–,–,–,–,–
CCCCn1c(N)c(N(CCOC)C(=O)c2ccc(S(=O)(=O)N3CCCCC3)cc2)c(=O)[nH]c1=O,–,–,–,–,–,–
CCOc1ccc(S(=O)(=O)Nc2cccc(C(=O)N3CC(C)OC(C)C3)c2)cc1 (stereo not drawn),–,–,–,–,–,–
Cn1c(CNC(=O)C2CCCCC2)cc2cc(Cl)ccc21,–,–,–,17.4,–,–
CCCCCC1CCC(C(=O)N2CCOCC2)CC1 (stereo not drawn),–,–,–,–,–,–
SMILES,M4 ag,M5 ag,M4 antag,CHRM4 PAM,CHRM5 antagonist,M5 PAM
Fc1ccc(N2CCN(Cc3cn[nH]c3-c3ccccc3)CC2)cc1,–,–,–,–,–,–
CCOc1ncccc1C(=O)Nc1ccc(C)cn1,–,–,–,–,–,–
CCN(CC)CCNC(=O)C12CC3CC(C)(CC(C)(C3)C1)C2,–,–,–,–,–,–
COc1cc(OC)nc(NC(=O)CSc2nnc(-c3ccccc3)n2C2CCCCC2)n1,–,–,–,–,–,25
COc1cc(OC)c(/C=N/NC(=O)Cn2nc([N+](=O)[O-])cc2C)c(OC)c1,–,–,–,12,–,–
CNC(=O)C1CCN(S(=O)(=O)c2c(C)noc2/C=C/c2ccc(OC)cc2)CC1,–,–,–,–,80,–
O=C(O)c1cc(C(=O)O)cc(N2C(=O)CSC2=S)c1,–,–,–,17,–,–
CCCCOc1ccc(C(=O)Nc2cccc(C)n2)cc1,–,–,94,–,–,–
CN1CCN(C(=O)c2cccc(-c3ccc4nccn4c3)c2)CC1,–,–,–,–,–,–
O=C(COC(=O)C1(c2ccccc2F)CCCC1)NC1CCS(=O)(=O)C1 (stereo not drawn),–,–,–,24,–,–
Cc1cc(/C=C2/C(=O)N(C)C(=S)N2C)ccc1N1CCCC1,–,–,–,–,–,–
CCN(CC)CCCN(C(=O)c1ccc(OC)cc1)c1nc(-c2ccc(OC)cc2)cs1,–,–,29,49,–,–
CC(C)CCN1CCN(Cc2cccc(-n3cccn3)c2)CC1CCO (stereo not drawn),–,–,–,–,–,–
O=C1CC2CC1C(C(=O)O)C2C(=O)O (stereo not drawn),–,–,–,–,–,–
Cc1nc2ccccc2n1CC(=O)c1ccccc1,–,–,–,–,–,–
CC(C)Nc1nc(Nc2ccc(C#N)cc2)c2sccc2n1,–,–,–,–,–,–
Cc1cc(N2C(=O)C(O)=C(C(=O)c3cccs3)C2c2ccccc2)no1 (stereo not drawn),–,–,–,–,–,–
O=C(C[n+]1cc(-c2ccccc2)n2c1CCCCC2)c1ccc(Cl)cc1,–,–,–,–,–,–
CN(Cc1ccccc1)C(=O)[C@@H]1CCCN1C(=O)[C@@H]1CCCN1C(=O)OC(C)(C)C,–,–,–,–,–,–
Cc1ccc(NC(=S)NC2CCSc3ccccc32)cc1 (stereo not drawn),–,–,75,–,49,–
Clc1cccc2sc(N3CCCC3)nc12,–,–,–,–,–,–
CCOC(=O)CCc1c(C)c2ccc(OCC(=O)N(CC)CC)c(C)c2oc1=O,–,–,36,–,–,–
CCC1(CC)NC(=O)N(CC(=O)OC(C)C(=O)Nc2ccc(NC(C)=O)cc2)C1=O (stereo not drawn),–,–,–,–,–,–
COc1ccccc1N1C(=O)C2C(C(=O)c3ccccc3)=NN(c3ccc(C)cc3)C2C1=O (stereo not drawn),–,–,–,–,–,–
COc1cc(OC)cc(C(=O)N2CCC(n3c(C)nc4cc(F)ccc43)CC2)c1,–,–,–,–,–,34
COc1ccc2c(C#CCCO)c(-c3ccc(S(C)(=O)=O)cc3)sc2c1,–,–,32,–,–,–
CCCNS(=O)(=O)c1ccc(OCC(=O)Nc2ccc3c(c2)OCO3)cc1,–,–,45,–,–,–
CCN1/C(=C\c2ccc3cc(C)ccc3[n+]2CC)Sc2cc(C)c(C)cc21,–,–,–,–,42,–
